A selection: hits, their analogues and other compounds. The true share with any hit is near 1.9%.
EBI2 block: antagonists of human EBI2 receptor. EBI2 beta-arrestin recruitment, luminescence, 7a,25-OHC stimulated. inhibition, % at 5 µM. 0.81% of 360,000 active. AID 651636; in the data active = inhibition above about 38%;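 also: enzyme fragment complementation signal reports receptor beta-arrestin coupling in cells; 0% = agonist plus DMSO wells and 100% = wells without agonist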
APJ ag: activates the human apelin receptor APJ; CHO-K1 APJ PathHunter beta-arrestin, luminescence; 0% DMSO wells, 100% apelin; activation, % at 20 µM; 0.11% of 330,000 active;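 active = activation more than six SD over the plate average, tested at 20 µM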;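 also: 0% = DMSO alone and 100% = apelin-13 at 10 nM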
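system = engineered CHO-K1 APJ arrestin reporter cells | input = 1000 cells per well | timing = overnight seeding, 90 min compound at 25 °C, 1 h detection | measured by = enzyme-fragment complementation luminescence | read-out = beta-arrestin recruitment to APJ as agonist activity, luminescent signal | control set = negative DMSO alone, positive Apelin-13 at 10 nM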
APJ antagonist: blocks the human apelin receptor APJ | inhibition, % at 20 µM | P35414 | CHO-K1 APJ beta-arrestin complementation, luminescence | 0.32% of 330,000 active | AID 2521;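 active = inhibition above about 40% at 20 µM, limit read from the data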;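 also: cells challenged with 10 nM apelin-13 agonist together with compound; plate controls were apelin-13 plus DMSO wells for no effect and DMSO wells lacking apelin-13 for full effect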
TAG inh: inhibitors of triacylglycerol accumulation. inhibition, % at 12.5 µM. 0.66% of 230,000 active. AID 651582. H9c2 cells, Nile Red lipid (TAG) fluorescence; cells loaded with 200 µM oleic acid;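 active = pattern-corrected inhibition of lipid staining of at least 50% with the nuclear-stain viability signal not falling by more than 50%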;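 also: 0% = DMSO wells and 100% = triacsin C control wells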
CCR6 antag: blocks CCL20-driven beta-arrestin recruitment at human CCR6. P51684. CHO-K1 CCR6 PathHunter beta-arrestin, luminescence, CCL20-stimulated. inhibition, % at 20 µM. AID 493098. 0.49% of 340,000 active;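 active = compounds whose inhibition of the agonist-driven luminescence signal at 20 µM reaches about 50%, limit read from the data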;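 also: cells stimulated with CCL20 at 14 nM final; plate controls were DMSO with CCL20 for no effect and DMSO without agonist for full effect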
Target sequence (P51684 whole entry, looked up): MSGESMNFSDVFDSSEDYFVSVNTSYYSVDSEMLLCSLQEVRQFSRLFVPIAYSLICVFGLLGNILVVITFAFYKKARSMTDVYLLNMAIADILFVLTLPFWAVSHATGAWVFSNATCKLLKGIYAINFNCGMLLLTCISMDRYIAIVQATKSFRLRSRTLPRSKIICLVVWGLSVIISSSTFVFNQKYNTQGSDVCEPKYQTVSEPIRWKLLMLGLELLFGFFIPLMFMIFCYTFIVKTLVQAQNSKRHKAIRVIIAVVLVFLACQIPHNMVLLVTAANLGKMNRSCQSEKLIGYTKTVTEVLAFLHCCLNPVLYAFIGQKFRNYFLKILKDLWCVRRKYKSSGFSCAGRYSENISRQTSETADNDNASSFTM
CXCR6 block: inhibitors of human CXCR6 receptor. inhibition, % at 20 µM. 0.36% of 360,000 active. CHO-K1 PathHunter CXCR6 beta-arrestin, luminescence. O00574; in the data active = inhibition above about 34%, passing the limit was not always enough;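 also: antagonist mode with CXCL16 agonist at 10 nM final; 0% = 10 nM CXCL16 with DMSO and 100% = unstimulated wells without agonist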
APJ ag conf: APJ receptor agonism confirmation; shares compounds with APJ ag; activation, % at 20 µM; CHO-K1 APJ PathHunter beta-arrestin, luminescence; 10% of 310 active; AID 2764;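 active = activation above 40%, taking the highest of four retests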;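 also: plate controls were DMSO wells for no effect and apelin-13 at 10 nM for full effect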
* = called active by the depositor; · = no result given.

SMILES | EBI2 block | APJ ag | APJ antagonist | TAG inh | CCR6 antag | CXCR6 block | APJ ag conf
C=CCNC(=S)Nc1cc(S(=O)(=O)N2CCOCC2)ccc1-n1cncn1 | -2 | 0 | 9 | · | 26 | 13 | ·
Cc1ccc(-c2nn(-c3ccccc3)cc2/C=N/NC(=O)c2ccc(Br)o2)cc1 | -6 | 13* | -10 | · | -8 | -2 | 25
CCN(CC)S(=O)(=O)c1ccc(OCC(=O)NC(=O)Cc2ccccc2)c([N+](=O)[O-])c1 | -8 | 12* | -137 | -14 | 2 | -1 | 26
Cn1ncc2c(O/N=C(\N)c3ccc(C(C)(C)C)cc3)ncnc21 | 2 | 27* | -65 | 86* | -32 | -34 | 62*
Cc1ccccc1NS(=O)(=O)c1ccc(S(=O)(=O)N2CCCC2)cc1 | -4 | · | · | 3 | · | 0 | ·
C(=N\Nc1nc(-c2ccccc2)cs1)/c1ccncc1 | -3 | 6 | -29 | 0 | -19 | -7 | ·
Cc1cccn2c(=O)c3cc(C(=O)NCC4CCCO4)c(=N)n(CCN4CCOCC4)c3nc12 (centres undefined) | -9 | 31* | -6 | 14 | -2 | 8 | -5
CCOC(=O)Nc1ccc(Oc2ccccc2)cc1 | 23 | -1 | -14 | 17 | -31 | 2 | ·
CN(C)CCCN(C(=O)CCSc1ccccc1)c1nc2cc3c(cc2s1)OCO3 | 14 | -4 | 14 | 7 | 29 | -4 | ·
COc1ccc2cc(S(=O)(=O)NCc3cccnc3)ccc2c1 | 4 | 0 | 4 | · | 9 | 2 | ·
COc1ccc(C)cc1S(=O)(=O)N(C)CC(=O)NCc1ccco1 | -14 | 25* | -28 | -2 | 1 | 1 | 25
Cc1ccc(-n2nnc3c(=O)oc4ccccc4c32)cc1 | -19 | 32* | -28 | -4 | -15 | 24 | 37
COc1ccc([C@H]2CC(=O)C=C(c3c(OC)cccc3OC)C2)cc1 | -5 | 1 | 4 | · | 16 | 2 | ·
Cn1c(=O)c(=O)n(C)c2cc([N+](=O)[O-])c([N+](=O)[O-])cc21 | -59 | 3 | -30 | 11 | -13 | -24 | ·
Cc1ccc(Oc2nc(-c3cccnc3)nc3ccccc23)c([N+](=O)[O-])n1 | -2 | -5 | 17 | 5 | 12 | -2 | ·
CCOC(=O)c1sc(NC(=O)CN2C(=O)NC3(CC(C)CC(C)(C)C3)C2=O)cc1C (centres undefined) | 2 | 38* | 5 | 14 | -15 | 4 | 4
COc1ccccc1NC(=S)NC(=O)/C=C/c1ccco1 | -7 | -5 | 8 | 7 | 15 | 9 | ·
CC1CCN(CCNC(=O)c2ccc3c(=O)n(Cc4ccc(Cl)cc4)c(=S)[nH]c3c2)CC1 | -1 | 33* | 0 | · | -5 | 1 | 9
COc1ccc(CC(=O)OCC(=O)NC2CCCC(C)C2C)cc1 (centres undefined) | 2 | -4 | 13 | 4 | 6 | 6 | ·
CCn1c(C)nc2cc(-c3nnc(-c4c(-c5ccccc5)noc4C)o3)ccc21 | 30 | 17* | -5 | · | -24 | -2 | 5
O=[N+]([O-])c1cccc(C=NNc2ccccc2)c1 | -2 | · | · | -16 | 25 | 6 | ·
CN(C)S(=O)(=O)c1ccc(-c2csc(N/N=C/c3ccc(O)cc3)n2)cc1 | -14 | 16* | -99 | 49 | 7 | 8 | -2
CC(C)C(OC(=O)c1oc2ccccc2c1CSC1CCCCC1)C(=O)NC(N)=O (centres undefined) | · | -4 | -7 | · | · | · | ·
CCOc1cc2[nH]c(=S)n(CCC(=O)N3CCc4ccccc4C3)c(=O)c2cc1OCC | -7 | 53* | -11 | · | -18 | -2 | 48*
COc1cc2ccccc2cc1C(=O)Nc1ccc(N2CCN(C(=O)C(C)C)CC2)cc1 | 21 | 20* | -29 | · | 1 | 6 | 11
SMILES | EBI2 block | APJ ag | APJ antagonist | TAG inh | CCR6 antag | CXCR6 block | APJ ag conf
CCCCN(C(=O)c1cc(S(=O)(=O)N2CCCCC2)ccc1Cl)c1c(N)n(CC(C)C)c(=O)[nH]c1=O | -6 | · | · | -10 | 5 | -8 | ·
CN(CC(=O)N1CCN(Cc2ccccc2)CC1)C(=O)Cc1cccc2ccccc12 | -1 | -2 | -2 | -13 | 16 | 0 | ·
CCCCC1=CC2=CC(=O)C(C)(OC(=O)CC)C(=O)C2=CN1c1ccccc1 (centres undefined) | 1 | 75* | -39 | 20 | 4 | -10 | 14
COc1ccc(-c2cn3c(C)c(C(=O)Nc4cccc(NC(C)=O)c4)sc3n2)cc1 | 41 | 17* | -31 | · | 6 | -10 | 17
COCCCNC(=O)c1ccc2c(=O)n(Cc3ccc(Cl)cc3)c(=S)[nH]c2c1 | 0 | -2 | 16 | · | 14 | 3 | ·
COc1cc(CNC(=O)OCC(C)C)cc(OC)c1OC | -2 | 18* | 4 | · | 4 | -4 | 6
O=C(COc1ccc2c(-c3ccccc3)cc(=O)oc2c1)Nc1ccc(CCO)cc1 | 37 | 1 | -15 | · | 7 | 1 | ·
CN1CCN(c2ccccc2NC(=O)c2ccc(-c3cccc(Cl)c3)o2)CC1 | 19 | -5 | 11 | -7 | 55* | -10 | ·
CC(C)Nc1nc(NCCN2CCCC2)c2sc(-c3ccccc3)cc2n1 | 4 | · | · | 11 | · | 2 | ·
N/C(Cc1ccc(Cl)cc1)=N\OC(=O)CCc1ccccc1 | 4 | · | · | -18 | · | -14 | ·
CC#CC[N+](C)(C)CCCCCCCC | 2 | 2 | -6 | -25 | 5 | 4 | ·
O=C(/C=C/c1ccc(OCCCF)cc1)Nc1ccnc(-c2ccncc2)n1 | 7 | 16* | -24 | 9 | -18 | -7 | 36
CC1(C)CC2(C)CC(=O)C1C(C(=O)O)C2C(=O)O (centres undefined) | -4 | · | · | -2 | · | 6 | ·
CC1=C(C(=O)OCc2ccccc2)C(c2cccc(F)c2)NC(=O)N1 (centres undefined) | 0 | 19* | 12 | · | -3 | -22 | 8
CC1N(O)C(c2ccc(Cl)cc2Cl)N(O)C1(C)C (centres undefined) | -3 | -1 | -5 | -4 | 46 | 4 | ·
O=C(N/N=C/c1cc(Cl)ccc1O)c1ccncc1 | 50* | 10 | -40 | 53* | -2 | -9 | ·
CC(NC(=O)/C(C#N)=C/c1ccc(Cl)c([N+](=O)[O-])c1)c1ccccc1 (centres undefined) | · | 9 | 9 | · | 93* | · | ·
Cc1ccc(NC(=O)c2nc[nH]c2C(=O)NCCCNC(=O)c2[nH]cnc2C(=O)Nc2ccc(C)cc2)cc1 | -49 | 0 | -18 | 47 | -21 | -23 | ·
C[C@H](CO)N1C[C@H](C)[C@@H](CN(C)S(C)(=O)=O)Oc2ccc(NC(=O)c3ccncc3)cc2C1=O | -12 | -1 | 3 | -29 | 5 | -1 | ·
